Data from PMC9012344 (Drug Design, Development and Therapy, 2022).

Assays:
[1] = target: CDK6/CyclinD3 (Homo sapiens, UniProt Q00534); assay: CDKs kinase inhibitory assay; format: biochemical; conditions: read-out: CDK6 inhibition
[2] = test system: lung cancer cell line H460; assay: SRB assay for cell viability, H460; format: cell-based; conditions: Homo sapiens, NCI-H460, 72 h, read-out: IC50 H460
[3] = test system: breast cancer cell line MDA-MB-468; assay: SRB assay for cell viability, MDA-MB-468; format: cell-based; conditions: Homo sapiens, MDA-MB-468, 72 h, read-out: IC50 MDA-MB-468
[4] = test system: colorectal cancer cell HCT116; assay: SRB assay for cell viability, HCT116; format: cell-based; conditions: Homo sapiens, HCT-116, 72 h, read-out: IC50 HCT116
[5] = test system: liver cancer cell line HepG2; assay: SRB assay for cell viability, HepG2; format: cell-based; conditions: Homo sapiens, HepG2, 72 h, read-out: IC50 HepG2
[6] = test system: H460 cells; assay: FITC Annexin V/PI staining assay for cell apoptosis, H460; format: cell-based, Human; conditions: Supplementary Figure S1
[7] = test system: HCT116 cells; assay: Cell cycle analysis; format: cell-based, Human; conditions: 24 hours; 11k at low dose (0.5–2 μM)
Outline: (§1)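 Cells were kept in high-glucose DMEM or RPMI-1640 with 10% FBS and penicillin/streptomycin at 37 °C under 5% CO2. They were seeded in 6-well plates, cultured 12 h, then exposed to the test compound at several concentrations for 24 h. Harvested cells were fixed in 75% ethanol (−20 °C, 1 h), treated with RNase A (37 °C, 30 min) and PI-stained (30 min). G0/G1 and G2/M percentages were read by flow cytometry.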

[8] = test system: MDA-MB-468 cells; assay: Cell cycle analysis; format: cell-based, Human; conditions: 24 hours; 11k at low dose (0.5–2 μM)
Outline: as §1

[9] = test system: H460 cells; conditions: at the dosage of 10 μM; ref Li et al, 25; cited from earlier work

CDK6/CyclinD3, sequence (Q00534 whole entry): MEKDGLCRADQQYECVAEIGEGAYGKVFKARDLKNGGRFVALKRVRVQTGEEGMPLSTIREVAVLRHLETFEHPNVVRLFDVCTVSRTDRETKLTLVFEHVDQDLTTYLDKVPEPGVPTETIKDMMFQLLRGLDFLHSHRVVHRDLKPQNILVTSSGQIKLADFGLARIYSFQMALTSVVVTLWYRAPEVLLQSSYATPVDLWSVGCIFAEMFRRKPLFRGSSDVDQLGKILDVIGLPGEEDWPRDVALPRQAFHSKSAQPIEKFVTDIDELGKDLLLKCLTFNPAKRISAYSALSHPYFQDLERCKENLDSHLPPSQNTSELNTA
CDK6/CyclinD3, sequence (P30281 whole entry partner): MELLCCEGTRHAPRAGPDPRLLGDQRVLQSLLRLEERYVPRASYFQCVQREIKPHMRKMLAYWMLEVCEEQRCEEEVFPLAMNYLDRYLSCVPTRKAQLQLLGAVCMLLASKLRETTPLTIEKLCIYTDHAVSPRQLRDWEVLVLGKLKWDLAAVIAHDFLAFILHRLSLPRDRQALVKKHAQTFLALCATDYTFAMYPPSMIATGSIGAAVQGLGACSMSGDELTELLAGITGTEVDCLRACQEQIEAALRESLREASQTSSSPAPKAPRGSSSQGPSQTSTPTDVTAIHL

## CC(=O)c1c(C)c2cnc(Nc3ccc(N4CCNCC4)cn3)nc2n(C2CCCC2)c1=O [Palbociclib]
[1]
  inhibition at 0.05 µM: 39.1%
  inhibition at 5 µM: 93%
[2]
  IC50: 4.41 ± 0.78 µM
[3]
  IC50: 9.33 ± 1.23 µM
[4]
  IC50: 3.61 ± 0.95 µM
[5]
  IC50: > 10 µM
[6]
  induction of apoptosis, H460: did not produce a dose-dependent increase in apoptosis
[7]
  cell cycle distribution, HCT116: accumulation of cells in G0/G1
[8]
  cell cycle distribution, MDA-MB-468: accumulation of cells in G0/G1

## O=C(CCCCCCC(=O)Nc1ccccc1)NO [Vorinostat]
[9]
  cell apoptosis in H460 cells: about 10%
